# Positions count from the first letter of the chain named. Read-outs that look alike come from different tables or passages of the source.
# Tests used:
# β-glucosidase (almond) = experiment: Glycosidase inhibition assay, β-glucosidase; assay type: biochemical; conditions: substrate at Km; for β-Glc % Ra (% remaining activity at 100 µM): 100 µM compound; for IC50: read-out: β-Glc IC50
# Outline: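 Enzyme is added last; incubation is 4–5 min at room temperature, then 0.2 M sodium borate (pH 9.8) quenches. Absorbance at 405 nm gives % remaining activity at 100 µM compound. IC50 comes from non-linear fitting of relative activity versus concentration to a Hill-slope equation.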
# [1] = target: T1, ceramide-specific glucosyltransferase (Mus musculus, UniProt O88693); experiment: Ceramide-specific glucosyltransferase assay, mouse testicular microsomes; assay type: biochemical, C57BL/6 mouse; conditions: mouse testicular microsomes, n.i. = no inhibition at 1000 µM concentration; for IC50: read-out: ceramide-specific glucosyltransferase IC50 (C57BL/6, mouse)
# T1 sequence (O88693 1-394): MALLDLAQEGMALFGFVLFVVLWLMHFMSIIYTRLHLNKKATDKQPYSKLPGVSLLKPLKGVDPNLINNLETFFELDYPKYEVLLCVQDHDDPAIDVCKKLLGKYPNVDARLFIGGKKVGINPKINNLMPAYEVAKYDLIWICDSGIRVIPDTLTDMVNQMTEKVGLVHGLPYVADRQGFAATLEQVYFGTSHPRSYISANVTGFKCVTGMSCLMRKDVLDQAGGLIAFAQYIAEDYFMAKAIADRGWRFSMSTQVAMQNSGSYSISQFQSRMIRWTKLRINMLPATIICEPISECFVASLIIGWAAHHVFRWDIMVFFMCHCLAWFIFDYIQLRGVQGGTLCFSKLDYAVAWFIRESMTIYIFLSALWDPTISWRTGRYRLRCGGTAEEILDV
# [2] = target: T2, ceramide-specific glucosyltransferase (Rattus norvegicus, UniProt Q9R0E0); experiment: Ceramide-specific glucosyltransferase assay, rat testicular microsomes; assay type: biochemical, Long Evans (LE) rat; conditions: rat testicular microsomes, n.i. = no inhibition at 1000 µM concentration; for IC50: read-out: ceramide-specific glucosyltransferase IC50 (LE rat)
# T2 sequence (Q9R0E0 1-394): T1 sequence (O88693 1-394) with D96E, K164R, R249K, T377A
# [3] = test system: α-glucosidase (Saccharomyces cerevisiae); experiment: Glycosidase inhibition assay, α-glucosidase; assay type: biochemical; conditions: substrate at Km; for α-Glc % Ra (% remaining activity at 100 µM): 100 µM compound
# [4] = target: α-galactosidase (green coffee beans) (Coffea arabica, UniProt Q42656); experiment: biochemical; conditions: for α-Gal % Ra (% remaining activity at 100 µM): 100 µM compound, substrate at Km
# [5] = target: β-galactosidase (Escherichia coli) (Escherichia coli, UniProt P00722); experiment: biochemical; conditions: for remaining activity at 100 µM: read-out: β-Gal % Ra (% remaining activity at 100 µM); for β-Gal % Ra (% remaining activity at 100 µM): 100 µM compound
# [6] = target: T3, α-mannosidase (jack bean) (Canavalia ensiformis, UniProt C0HJB3); experiment: Glycosidase inhibition assay, α-mannosidase; assay type: biochemical; conditions: for α-Man % Ra (% remaining activity at 100 µM): 100 µM compound, substrate at Km
# T3 sequence (C0HJB3 1-562 limits assumed): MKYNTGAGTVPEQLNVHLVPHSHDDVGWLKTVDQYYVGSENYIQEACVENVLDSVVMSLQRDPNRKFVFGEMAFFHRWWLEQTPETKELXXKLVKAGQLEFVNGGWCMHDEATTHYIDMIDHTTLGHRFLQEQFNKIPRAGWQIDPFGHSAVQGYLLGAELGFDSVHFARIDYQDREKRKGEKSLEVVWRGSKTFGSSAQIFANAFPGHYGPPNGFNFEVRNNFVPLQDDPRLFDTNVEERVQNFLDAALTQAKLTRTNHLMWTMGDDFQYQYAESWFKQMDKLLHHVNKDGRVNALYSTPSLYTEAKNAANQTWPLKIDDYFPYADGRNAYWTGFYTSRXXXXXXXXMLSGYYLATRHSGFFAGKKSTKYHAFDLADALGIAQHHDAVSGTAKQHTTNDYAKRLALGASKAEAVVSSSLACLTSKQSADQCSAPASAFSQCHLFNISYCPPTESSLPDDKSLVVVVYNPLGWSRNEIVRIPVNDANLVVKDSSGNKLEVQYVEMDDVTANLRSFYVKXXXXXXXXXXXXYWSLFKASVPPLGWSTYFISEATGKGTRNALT
# T3 sequence (C0HJB3 563-981 partner limits assumed): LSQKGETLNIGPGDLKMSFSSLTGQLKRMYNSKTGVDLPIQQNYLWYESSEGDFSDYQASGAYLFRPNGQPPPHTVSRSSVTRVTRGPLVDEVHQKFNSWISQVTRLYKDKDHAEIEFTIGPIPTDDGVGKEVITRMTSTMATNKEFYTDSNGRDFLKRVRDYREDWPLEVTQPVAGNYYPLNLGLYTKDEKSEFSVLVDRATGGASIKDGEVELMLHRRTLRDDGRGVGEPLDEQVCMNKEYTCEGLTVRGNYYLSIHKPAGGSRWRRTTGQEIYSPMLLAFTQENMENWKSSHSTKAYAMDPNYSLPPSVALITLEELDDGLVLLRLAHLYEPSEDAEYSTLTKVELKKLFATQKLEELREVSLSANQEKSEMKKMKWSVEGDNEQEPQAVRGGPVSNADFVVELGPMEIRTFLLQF
# Outline: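 Enzyme starts the reaction with test compound at 100 µM. After 4–5 min at room temperature, 0.2 M sodium borate (pH 9.8) quenches it. Absorbance is read at 405 nm and reported as % remaining activity.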
# [7] = test system: β-mannosidase (Roman snail); experiment: Glycosidase inhibition assay, β-mannosidase; assay type: biochemical; conditions: 100 µM compound; substrate at Km
# Outline: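 Test compound is at 100 µM. Enzyme addition starts the reaction, which runs 4–5 min at room temperature before quenching with 0.2 M sodium borate (pH 9.8). Absorbance is read at 405 nm and given as % remaining activity.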
# Chain of α-galactosidase (green coffee beans) (Q42656 16-378): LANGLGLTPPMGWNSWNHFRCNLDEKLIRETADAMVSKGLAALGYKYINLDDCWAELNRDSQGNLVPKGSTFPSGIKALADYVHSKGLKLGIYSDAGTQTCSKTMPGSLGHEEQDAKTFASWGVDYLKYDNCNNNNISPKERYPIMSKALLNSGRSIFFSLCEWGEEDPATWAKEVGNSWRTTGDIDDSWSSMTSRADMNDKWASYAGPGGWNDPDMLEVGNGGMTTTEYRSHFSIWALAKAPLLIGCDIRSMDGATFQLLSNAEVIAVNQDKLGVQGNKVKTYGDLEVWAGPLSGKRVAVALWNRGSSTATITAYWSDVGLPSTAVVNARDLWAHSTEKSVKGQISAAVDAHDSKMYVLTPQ
# Chain of β-galactosidase (Escherichia coli) (P00722 2-1024): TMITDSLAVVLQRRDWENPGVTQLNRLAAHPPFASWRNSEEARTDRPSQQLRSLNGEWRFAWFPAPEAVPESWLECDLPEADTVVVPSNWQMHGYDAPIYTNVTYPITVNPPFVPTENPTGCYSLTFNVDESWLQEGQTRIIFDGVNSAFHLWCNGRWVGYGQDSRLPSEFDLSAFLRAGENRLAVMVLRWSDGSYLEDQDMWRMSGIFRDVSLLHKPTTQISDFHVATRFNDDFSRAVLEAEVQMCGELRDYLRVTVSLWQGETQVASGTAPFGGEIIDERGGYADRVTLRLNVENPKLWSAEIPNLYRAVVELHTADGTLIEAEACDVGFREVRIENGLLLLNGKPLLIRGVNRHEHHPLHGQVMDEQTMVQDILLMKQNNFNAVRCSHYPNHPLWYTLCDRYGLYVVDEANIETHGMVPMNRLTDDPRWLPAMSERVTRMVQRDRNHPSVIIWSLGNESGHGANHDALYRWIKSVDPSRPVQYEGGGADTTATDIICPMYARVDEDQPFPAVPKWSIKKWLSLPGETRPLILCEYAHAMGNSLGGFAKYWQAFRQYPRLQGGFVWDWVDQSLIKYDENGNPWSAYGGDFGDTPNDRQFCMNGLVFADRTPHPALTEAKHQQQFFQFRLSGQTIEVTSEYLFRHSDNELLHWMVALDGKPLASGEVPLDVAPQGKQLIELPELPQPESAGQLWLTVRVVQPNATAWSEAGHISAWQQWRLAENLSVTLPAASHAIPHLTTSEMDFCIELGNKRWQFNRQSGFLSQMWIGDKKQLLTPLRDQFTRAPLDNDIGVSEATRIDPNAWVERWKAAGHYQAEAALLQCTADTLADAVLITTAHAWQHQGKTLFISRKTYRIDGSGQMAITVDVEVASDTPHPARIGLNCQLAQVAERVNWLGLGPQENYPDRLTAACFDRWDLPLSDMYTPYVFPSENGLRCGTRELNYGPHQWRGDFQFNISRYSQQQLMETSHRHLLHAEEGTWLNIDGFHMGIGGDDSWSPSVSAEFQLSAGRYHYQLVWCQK
SMILES,β-Glc % Ra (% remaining activity at 100 µM) (β-glucosidase (almond)),α-Glc % Ra (% remaining activity at 100 µM) [3],β-Man % Ra (% remaining activity at 100 µM) [7],IC50 [2],α-Gal % Ra (% remaining activity at 100 µM) [4],β-Gal % Ra (% remaining activity at 100 µM) ([5]; substrate at Km),α-Man % Ra (% remaining activity at 100 µM) [6],further results
"O[C@H]1[C@H](O)[C@@H](O)CN2CC[C@H](O)[C@H]12 [Castano., castanospermine, reference compound]",13.5%,,,,,,,
"CCCCN1C/C=C\[C@@H](O)[C@H](O)[C@@H](O)C1 [Compound 3, (3S,4S,5R,Z)-1-Butyl-1,2,3,4,5,8-hexahydroazocine-3,4,5-triol]",52%,81%,99%,,,,,"ceramide-specific glucosyltransferase IC50 (C57BL/6, mouse) [1]: n.i.; ceramide-specific glucosyltransferase IC50 (LE rat) [2]: n.i.; IC50 (β-glucosidase (almond)): 105 µM; remaining activity at 100 µM ([4]; read-out: α-Gal % Ra (% remaining activity at 100 µM)): 100%; remaining activity at 100 µM [5]: 94%; remaining activity at 100 µM ([6]; read-out: α-Man % Ra (% remaining activity at 100 µM)): 100%"
"CCCCCCCCCN1C[C@@H](O)[C@@H](O)[C@@H](O)[C@H](O)[C@@H](O)C1 [Compound 6, (3S,4R,5S,6R,7R)-1-Nonylazocane-3,4,5,6,7-pentaol]",85%,84%,99%,127 µM,100%,92%,100%,"ceramide-specific glucosyltransferase IC50 (C57BL/6, mouse) [1]: n.i."
"CCCCN1[C@H](CO)[C@@H](O)[C@@H]1CO [Compound 24, ((2R,3s,4S)-1-Butyl-3-hydroxyazetidine-2,4-diyl)dimethanol]",101%,65%,113%,> 300 µM,106%,109%,99%,IC50 [1]: > 300 µM
"CCCCCCCCCN1[C@H](CO)[C@@H](O)[C@@H]1CO [Compound 25, ((2R,3s,4S)-3-Hydroxy-1-nonylazetidine-2,4-diyl)dimethanol]",26%,,76%,91 µM,66%,107%,92%,IC50 [1]: 44 µM; IC50 ([3]; read-out: α-Glc IC50): 0.6 µM; IC50 (β-glucosidase (almond)): 20 µM
"OC[C@H]1NC[C@H](O)[C@@H](O)[C@H]1O [DGJ, 1-deoxygalactonojirimycin, reference compound]",,,,,0.05%,23%,,"IC50 ([5]; read-out: β-Gal IC50, substrate at Km): 40 µM"
"OC[C@H]1NC[C@@H](O)[C@@H](O)[C@@H]1O [DMJ, 1-deoxymannojirimycin, reference compound]",,,77%,,,,75%,
"OC[C@H]1NC[C@H](O)[C@@H](O)[C@@H]1O [DNJ, 1-deoxynojirimycin, reference compound]",,34%,,,,,,
"CCCCN1C[C@H](O)[C@@H](O)[C@@H](O)[C@H]1CO [NB-DGJ, N-butyldeoxygalactonojirimycin, reference compound]",,,,,,,,IC50 [5]: 6 µM; remaining activity at 100 µM [5]: 9.6%
